Format in all cases: in vitro ADME
Data set [1] has as its target T1, CYP2A6 (Homo sapiens, UniProt P11509).
T1 sequence (P11509 1-494): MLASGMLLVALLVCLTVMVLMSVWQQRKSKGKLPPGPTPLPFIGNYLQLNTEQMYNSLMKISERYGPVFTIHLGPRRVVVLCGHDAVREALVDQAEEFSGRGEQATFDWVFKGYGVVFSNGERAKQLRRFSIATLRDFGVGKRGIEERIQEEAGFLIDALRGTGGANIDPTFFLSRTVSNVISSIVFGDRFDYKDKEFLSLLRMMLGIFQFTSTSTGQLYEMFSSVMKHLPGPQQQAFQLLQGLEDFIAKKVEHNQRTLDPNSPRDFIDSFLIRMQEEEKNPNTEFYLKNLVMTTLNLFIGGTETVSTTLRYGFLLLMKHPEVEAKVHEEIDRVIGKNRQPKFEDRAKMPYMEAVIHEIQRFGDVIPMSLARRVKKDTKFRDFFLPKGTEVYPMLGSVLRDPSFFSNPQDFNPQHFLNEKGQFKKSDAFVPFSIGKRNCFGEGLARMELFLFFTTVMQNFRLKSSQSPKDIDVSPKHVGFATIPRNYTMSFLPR
In words: CYP2A6 inhibition in human liver microsomes. In a few lines:
(§1)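 Pooled human liver microsomes were incubated with standard CYP-selective substrates, with and without test compound at 0.03–100 μM. Standard selective inhibitors for each isoform ran in parallel as positive controls. Read-out was IC50. For CYP3A4 only, time-dependent inhibition was also tested after 30 min preincubation, using midazolam and testosterone as substrates.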

The target of data set [2] is OAT1 (Homo sapiens, UniProt Q4U2R8). In words: OAT1 uptake inhibition in transfected HEK cells. The method in brief:
(§2)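 HEK cells overexpressing NTCP, OAT1, OAT3, OATP2B1, OCT1 or OCT2 were incubated with probe substrate. Pairs were estrone 3-sulfate/cyclosporin A (NTCP), PAH/probenecid (OAT1), furosemide/probenecid (OAT3), estrone 3-sulfate/glibenclamide (OATP2B1), 3H-MPP+/decynium 22 (OCT1) and 3H-MPP+/imipramine (OCT2). IC50 was determined with and without test compound, at ≤50 µM for the parent and ≤10 µM for the metabolite.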

In data set [3] the target is T2, OCT1 (Homo sapiens, UniProt O15245).
T2 sequence (O15245 1-554): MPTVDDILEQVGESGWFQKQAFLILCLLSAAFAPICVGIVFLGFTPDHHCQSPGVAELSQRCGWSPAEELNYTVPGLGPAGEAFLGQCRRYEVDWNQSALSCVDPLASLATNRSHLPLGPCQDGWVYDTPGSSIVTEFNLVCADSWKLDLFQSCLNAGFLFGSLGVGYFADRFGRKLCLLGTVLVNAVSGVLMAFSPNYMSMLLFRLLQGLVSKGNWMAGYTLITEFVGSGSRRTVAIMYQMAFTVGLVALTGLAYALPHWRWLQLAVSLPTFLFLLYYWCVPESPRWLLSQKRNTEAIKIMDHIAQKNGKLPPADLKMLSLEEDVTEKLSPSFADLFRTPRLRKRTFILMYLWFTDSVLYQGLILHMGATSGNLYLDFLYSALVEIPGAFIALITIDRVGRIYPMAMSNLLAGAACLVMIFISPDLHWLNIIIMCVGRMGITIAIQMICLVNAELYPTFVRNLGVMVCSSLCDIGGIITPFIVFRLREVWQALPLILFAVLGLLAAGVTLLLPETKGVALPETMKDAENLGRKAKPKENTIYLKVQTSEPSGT
Put plainly: Cellular uptake in OCT1-transfected HEK cells. To be noted: not affected by decynium-22. The method in brief:
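Cellular uptake of test compound was measured in HEK cells transfected to overexpress OATP1B1, OATP1B3 or OCT1. Vector-control cells were run in parallel. Standard inhibitors and probe substrates were included; decynium-22 served as OCT1 inhibitor, rifamycin as OATP inhibitor.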

The target in data set [4] is CYP2C9 (Homo sapiens, UniProt P11712). Put plainly: CYP2C9 inhibition in human liver microsomes. In a few lines: as §1
CYP2C9, sequence (P11712 whole entry): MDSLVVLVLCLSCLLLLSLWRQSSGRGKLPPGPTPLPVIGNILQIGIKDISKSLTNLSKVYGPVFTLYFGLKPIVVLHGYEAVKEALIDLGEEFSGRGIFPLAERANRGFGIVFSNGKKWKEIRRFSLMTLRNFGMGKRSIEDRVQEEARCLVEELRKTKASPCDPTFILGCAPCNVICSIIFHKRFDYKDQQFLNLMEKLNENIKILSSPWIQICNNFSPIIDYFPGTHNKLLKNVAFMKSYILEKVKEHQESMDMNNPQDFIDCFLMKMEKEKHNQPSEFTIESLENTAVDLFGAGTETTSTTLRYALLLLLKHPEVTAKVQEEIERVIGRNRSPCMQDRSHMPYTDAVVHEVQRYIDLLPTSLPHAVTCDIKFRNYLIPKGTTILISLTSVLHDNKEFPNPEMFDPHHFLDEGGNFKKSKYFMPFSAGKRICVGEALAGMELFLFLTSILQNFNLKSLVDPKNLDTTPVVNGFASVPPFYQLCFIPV
The target of data set [5] is BSEP (Homo sapiens, UniProt O95342). Put plainly: BSEP inhibition in sandwich-cultured human hepatocytes. In a few lines:
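Sandwich-cultured human hepatocytes were used. Probe substrate was taurocholic acid, with cyclosporin as reference inhibitor. Probe transport was measured without and with test compound to derive IC50. Protein was added to the medium for one tested compound, permitting a higher test concentration.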

Data set [6] has as its target T2, OCT1. Put plainly: OCT1 uptake inhibition in transfected HEK cells. In a few lines:
as §2

The target in data set [7] is CYP3A4 (Homo sapiens, UniProt P08684). Put plainly: CYP3A4 inhibition in human liver microsomes. In a few lines: as §1
CYP3A4, sequence (P08684 whole entry): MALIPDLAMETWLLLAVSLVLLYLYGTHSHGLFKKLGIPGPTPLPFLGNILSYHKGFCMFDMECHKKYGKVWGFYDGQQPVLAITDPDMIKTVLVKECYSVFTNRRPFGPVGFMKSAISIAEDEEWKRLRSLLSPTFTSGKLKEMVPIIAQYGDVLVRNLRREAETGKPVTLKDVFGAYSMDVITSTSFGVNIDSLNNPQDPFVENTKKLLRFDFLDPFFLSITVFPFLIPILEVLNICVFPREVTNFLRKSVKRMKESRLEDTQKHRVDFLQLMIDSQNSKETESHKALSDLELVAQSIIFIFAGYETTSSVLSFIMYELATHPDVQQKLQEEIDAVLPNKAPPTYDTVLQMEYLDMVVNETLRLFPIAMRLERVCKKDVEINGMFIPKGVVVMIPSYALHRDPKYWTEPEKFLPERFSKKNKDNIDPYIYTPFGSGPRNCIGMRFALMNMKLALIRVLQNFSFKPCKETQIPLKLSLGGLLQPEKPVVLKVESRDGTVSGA
In data set [8] the target is MATE1 (Homo sapiens, UniProt Q96FL8). In words: MATE1 inhibition in transfected HEK cells. The method in brief:
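HEK cells were transfected with MRP2, MATE1 or MATE2-K. Pairs were CDCF/benzbromarone (MRP2), metformin/cimetidine (MATE1) and metformin/pyrimethamine (MATE2-K). Probe transport was assessed with and without test compound, and IC50 was determined.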

Data set [9] deals with T3, CYP1A2 (Homo sapiens, UniProt P05177).
T3 sequence (P05177 1-516): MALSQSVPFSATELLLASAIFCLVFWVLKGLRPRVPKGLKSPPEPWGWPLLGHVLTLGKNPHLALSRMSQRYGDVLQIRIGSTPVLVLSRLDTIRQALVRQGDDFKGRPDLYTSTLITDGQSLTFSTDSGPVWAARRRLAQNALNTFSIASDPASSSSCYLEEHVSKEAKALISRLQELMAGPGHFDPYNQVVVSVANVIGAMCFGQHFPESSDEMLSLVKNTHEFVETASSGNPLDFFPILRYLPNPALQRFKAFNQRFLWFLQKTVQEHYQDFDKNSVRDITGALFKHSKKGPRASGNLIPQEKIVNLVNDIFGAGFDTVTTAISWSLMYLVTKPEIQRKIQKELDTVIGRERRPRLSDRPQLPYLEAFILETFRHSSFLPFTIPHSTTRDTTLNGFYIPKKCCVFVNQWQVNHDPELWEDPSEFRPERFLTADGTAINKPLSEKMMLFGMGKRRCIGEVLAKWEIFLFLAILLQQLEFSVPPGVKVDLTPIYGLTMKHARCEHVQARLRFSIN
In words: biochemical.

[10] abbreviates: read-out: IC50, CYP3A4 (with pre-incubation), human liver microsomes, substrate midazolam, 30 min pre-incubation.
[11] abbreviates: read-out: IC50, CYP3A4 (with pre-incubation), human liver microsomes, substrate testosterone, 30 min pre-incubation.

Read-outs that look alike come from different tables or passages of the source.

MATE1, sequence (Q96FL8 whole entry): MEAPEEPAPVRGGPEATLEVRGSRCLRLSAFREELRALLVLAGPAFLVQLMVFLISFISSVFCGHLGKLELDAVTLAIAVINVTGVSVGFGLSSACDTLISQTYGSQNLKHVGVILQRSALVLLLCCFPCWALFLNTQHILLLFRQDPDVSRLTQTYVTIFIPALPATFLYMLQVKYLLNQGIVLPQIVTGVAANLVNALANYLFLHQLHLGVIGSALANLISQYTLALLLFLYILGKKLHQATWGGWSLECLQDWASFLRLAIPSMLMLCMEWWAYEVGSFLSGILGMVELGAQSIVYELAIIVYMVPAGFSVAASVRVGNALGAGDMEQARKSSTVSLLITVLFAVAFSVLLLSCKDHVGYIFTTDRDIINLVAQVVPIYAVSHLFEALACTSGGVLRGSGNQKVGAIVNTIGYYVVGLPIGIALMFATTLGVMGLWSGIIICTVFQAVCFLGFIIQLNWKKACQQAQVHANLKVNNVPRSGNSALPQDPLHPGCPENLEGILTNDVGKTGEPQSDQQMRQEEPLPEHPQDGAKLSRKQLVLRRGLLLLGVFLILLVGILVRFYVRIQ
OAT1, sequence (Q4U2R8 whole entry): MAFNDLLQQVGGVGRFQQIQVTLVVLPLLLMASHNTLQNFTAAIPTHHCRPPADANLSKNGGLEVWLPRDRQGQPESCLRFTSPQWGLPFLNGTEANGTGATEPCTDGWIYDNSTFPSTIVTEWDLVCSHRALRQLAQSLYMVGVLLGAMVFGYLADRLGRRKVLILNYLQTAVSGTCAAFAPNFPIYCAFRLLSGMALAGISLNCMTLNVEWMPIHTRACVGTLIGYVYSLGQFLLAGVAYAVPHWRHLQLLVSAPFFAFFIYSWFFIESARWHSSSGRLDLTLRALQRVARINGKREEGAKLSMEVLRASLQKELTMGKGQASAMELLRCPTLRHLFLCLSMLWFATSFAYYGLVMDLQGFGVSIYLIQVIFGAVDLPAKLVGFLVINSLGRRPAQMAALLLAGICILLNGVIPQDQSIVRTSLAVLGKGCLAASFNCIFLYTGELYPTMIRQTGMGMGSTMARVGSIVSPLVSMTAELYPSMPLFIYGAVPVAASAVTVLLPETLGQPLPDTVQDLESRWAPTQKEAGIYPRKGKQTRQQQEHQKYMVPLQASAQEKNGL
BSEP, sequence (O95342 whole entry): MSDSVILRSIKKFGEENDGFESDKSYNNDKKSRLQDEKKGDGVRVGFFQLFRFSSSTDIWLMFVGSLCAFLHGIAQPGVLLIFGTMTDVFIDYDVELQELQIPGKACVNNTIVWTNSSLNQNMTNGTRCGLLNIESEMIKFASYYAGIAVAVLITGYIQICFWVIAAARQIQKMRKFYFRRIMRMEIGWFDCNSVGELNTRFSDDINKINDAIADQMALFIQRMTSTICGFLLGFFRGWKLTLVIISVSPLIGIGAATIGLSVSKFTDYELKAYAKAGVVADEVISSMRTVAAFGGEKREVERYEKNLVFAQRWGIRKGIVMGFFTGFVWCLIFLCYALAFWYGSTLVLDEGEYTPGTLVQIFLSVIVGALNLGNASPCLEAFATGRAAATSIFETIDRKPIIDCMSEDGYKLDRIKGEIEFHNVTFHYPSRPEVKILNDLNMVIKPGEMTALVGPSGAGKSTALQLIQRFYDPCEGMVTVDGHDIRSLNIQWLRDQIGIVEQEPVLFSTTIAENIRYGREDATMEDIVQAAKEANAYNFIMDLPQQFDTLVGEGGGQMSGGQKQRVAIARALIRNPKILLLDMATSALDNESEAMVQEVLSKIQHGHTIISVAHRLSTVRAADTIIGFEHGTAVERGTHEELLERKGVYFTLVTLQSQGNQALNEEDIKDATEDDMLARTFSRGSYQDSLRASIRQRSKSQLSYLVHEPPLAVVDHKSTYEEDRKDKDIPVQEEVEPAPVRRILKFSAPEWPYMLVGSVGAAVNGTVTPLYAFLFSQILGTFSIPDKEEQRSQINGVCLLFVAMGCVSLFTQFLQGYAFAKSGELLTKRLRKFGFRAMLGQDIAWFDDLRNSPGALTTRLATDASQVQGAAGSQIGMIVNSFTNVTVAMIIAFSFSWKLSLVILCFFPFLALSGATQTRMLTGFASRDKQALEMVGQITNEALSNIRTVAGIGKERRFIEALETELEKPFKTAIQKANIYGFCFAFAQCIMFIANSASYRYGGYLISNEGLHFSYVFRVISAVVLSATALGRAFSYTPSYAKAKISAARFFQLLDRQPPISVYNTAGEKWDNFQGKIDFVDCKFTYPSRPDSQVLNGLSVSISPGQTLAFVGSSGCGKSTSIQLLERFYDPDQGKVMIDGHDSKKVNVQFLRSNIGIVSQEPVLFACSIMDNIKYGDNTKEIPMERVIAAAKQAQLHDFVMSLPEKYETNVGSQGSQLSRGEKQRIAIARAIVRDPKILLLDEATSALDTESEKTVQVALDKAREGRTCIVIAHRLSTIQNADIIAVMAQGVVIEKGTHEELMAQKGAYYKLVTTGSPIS

Take `CC(O)c1cc(C(=O)N[C@@H](C)Cn2ccc(-c3ccc(C#N)c(Cl)c3)n2)[nH]n1` (some centres unmarked) [Darolutamide, darolutamide]: the IC50 is above 100 µM in [1]; above 50 µM in data set [2]; 30.3 µM in data set [4]; above 60 µM in [5]; above 50 µM in [6]; above 100 µM in [7]. In addition, the IC50 is above 100 µM in [7] (setting [10]), above 100 µM in [7] (setting [11]), 32.3 µM in data set [8] and above 100 µM in data set [9]. In [3], the “uptake in OCT1-transfected HEK cells” value is listed as “no uptake”.

In the case of `CC(=O)c1cc(C(=O)N[C@@H](C)Cn2ccc(-c3ccc(C#N)c(Cl)c3)n2)[nH]n1` [Keto-darolutamide, keto-darolutamide], the IC50 is above 100 µM in data set [1] (read-out: IC50, CYP2A6, human liver microsomes, substrate coumarin); above 2 µM in [2] (read-out: IC50, OAT1, HEK cells, substrate PAH, reference probenecid); 9.6 µM in data set [4] (read-out: IC50, CYP2C9, human liver microsomes, substrate diclofenac); above 300 µM in [5] (read-out: IC50, BSEP, sandwich-cultured human hepatocytes, taurocholic acid/cyclosporin, higher test concentration possible because of addition of protein to the assay media); above 10 µM in data set [6] (read-out: IC50, OCT1, HEK cells, substrate 3H-MPP+, reference decynium 22); above 50 µM in data set [7] (setting [10]). In addition, the IC50 is above 50 µM in [7] (setting [11]); above 50 µM in [7] (read-out: IC50, CYP3A4, human liver microsomes, substrate midazolam); above 50 µM in data set [7] (read-out: IC50, CYP3A4, human liver microsomes, substrate testosterone); above 10 µM in data set [8] (read-out: IC50, MATE1, HEK cells, substrate metformin, reference cimetidine); above 100 µM in data set [9] (read-out: IC50, CYP1A2, human liver microsomes, substrate phenacetin). In addition, the “uptake in OCT1-transfected HEK cells” value in data set [3] is “no uptake”.

These data come from PMC6828636 (European Journal of Drug Metabolism and Pharmacokinetics, 2019).
